Measured values reported in ChEMBL document CHEMBL1143310, “Design, synthesis, and biological evaluation of fluorinated analogues of salicylihalamide” (J Med Chem, 2009).
pIC50: −log10 of the molar value. Active and inactive are the calls of the source. The calls are words filed in the database; no cut-off is given here.

Experiments:
COS-7 = experiment: Inhibition of V-ATPase activity in african green monkey COS7 cells assessed as increase in luminal pH of lysosomes at 1 uM after 5 hrs by fluorescent microscopy; type: cell-based; conditions: Chlorocebus aethiops
In short: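 COS-7 cells grown in DMEM with 10% FCS at 37 °C in 5% CO2 on poly-L-lysine coverslips overnight. Compound added at 1 µM final for 5 h at 37 °C. Cells then loaded 1 min with LysoSensor Green DND-189 (1 µM final) and washed with HBSS. Lysosomal fluorescence imaged by microscopy with a cooled CCD camera. Duplicate experiments.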

[1] = Cytotoxicity against african green monkey COS7 cells at 1 uM after 5 hrs by trypan blue exclusion test; type: cell-based; conditions: chlorocebus aethiops, cos-7, 5 h
In short: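 COS-7 cells were cultured on poly-L-lysine coverslips and exposed to compound at 1 µM final for 5 h at 37 °C. Intact or treated cells were soaked in PBS with 0.3% trypan blue. Viability was judged by dye exclusion under bright-field and phase-contrast microscopy.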

[2] = Inhibition of proton transport activity of V-ATPase in pig adrenal chromaffin granule membrane by fluorescent quenching measurement; set-up: species or system Sus scrofa
In short: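 Porcine adrenal chromaffin granule membranes (50 µg protein) in 0.3 M sucrose, 40 mM KCl, 5 mM tricine, pH 8.0, with ACMA and valinomycin, preincubated 10 min at 37 °C. Compound added in DMSO (0.1% final), 3 min at 37 °C. MgATP added for 2 min, then FCCP. ACMA fluorescence quenching read. Activity taken as % of DMSO control, in triplicate with SD. IC50 derived graphically from log-concentration plots.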

[3] = Cytotoxicity against human NCI60 cells; type: functional
[4] = Cytotoxicity against human melanoma cells; type: functional; conditions: Melanoma cell
[5] = Inhibition of V-ATPase activity in bovine […] chromaffin granule membrane; set-up: species or system Bos taurus

Structure (SMILES) | Activity (COS-7) | Activity [1] | pIC50 [2] | GI50 [3] | GI50 [4] | pIC50 [5]
CC/C=C\C=C/C(=O)N/C=C\C[C@H]1C[C@@H](O)[C@@H](C)C/C=C/Cc2cccc(O)c2C(=O)O1 [SALICYLIHALAMIDE B] | Active | Non-toxic | 7.52 |  |  | 
CC/C=C\C=C/C(=O)N/C=C/C[C@H]1C[C@@H](O)[C@@H](C)C/C=C/Cc2ccc(F)c(O)c2C(=O)O1 [4-19F-SALICYLIHALAMIDE A] | Active |  | 8.70 |  |  | 
CC/C=C\C=C/C(=O)N/C=C\C[C@H]1C[C@@H](O)[C@@H](C)C/C=C/Cc2ccc(F)c(O)c2C(=O)O1 [4-19F-SALICYLIHALAMIDE B] | Active |  | 8.00 |  |  | 
CC/C=C\C=C/C(=O)N/C=C/C[C@H]1C[C@@H](O)[C@@H](C)C/C=C/Cc2cccc(O)c2C(=O)O1 [SALICYLIHALAMIDE A] | Active | Non-toxic | > 9.00 | 15 nM | 7 nM | 9.00
